Bioassay records as filed in PubChem.
Sampled rows, rich in hits. Any-hit rate of the full collection: about 6.8%.
HSF-1 act: HSF-1 activators, primary screen, NIH3T3-HGL cells, MG132 stress, luminescence, single point; activation, % at 9 µM; 300,000 tested, 1.7% active; AID 504408, 2011; NIH3T3-HGL HSF-1 luciferase reporter, 8 h; 100% = twice DMSO control signal;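 active = mean replicate activation of at least 50% with a set share of replicates each reaching 50%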;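 note: 0% = median of the neutral control wells and 100% = twice that signal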
core dimer inh: inhibitors of HCV core protein dimerization, primary screen, biochemical, TR-FRET, high-throughput; TR-FRET GST/Flag-core106 dimerization, 1536-well; inhibition, % at 5 µM; 300,000 tested, 0.33% active; AID 1899, 2009;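 active = inhibition above the mean of all tested compounds plus 3 SD, set per screening campaign, cut at about 45% in these data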
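test system = GST/Flag-tagged HCV core106 proteins | probe or stimulus = Eu donor and XL665 acceptor anti-tag antibodies | times = compound-protein-antibody incubation 4 h at 22.5 °C | signal = TR-FRET, excitation 340 nm, emission 617 and 671 nm | measure = percent inhibition of core106 dimerization signal | controls = wells lacking GST-core106 and wells with excess unlabelled core106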
ALR inh: inhibitors of human ALR sulfhydryl oxidase, primary screen, biochemical, H2O2 detection, HRP-luminol luminescence, single point. FAD-linked sulfhydryl oxidase ALR (Homo sapiens), P55789. purified ALR, DTT oxidation. inhibition, % (no concentration beside the values). 290,000 tested, 3.8% active;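 active = mean replicate inhibition above about 79%, with every replicate also reaching it, limit read from the data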
Target sequence (P55789 whole entry, looked up): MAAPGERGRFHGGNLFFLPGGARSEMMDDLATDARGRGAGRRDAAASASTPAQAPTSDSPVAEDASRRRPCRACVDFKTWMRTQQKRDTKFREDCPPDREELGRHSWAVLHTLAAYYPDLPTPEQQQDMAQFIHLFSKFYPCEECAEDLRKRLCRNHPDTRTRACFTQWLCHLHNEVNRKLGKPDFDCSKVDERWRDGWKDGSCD
PHOSPHO1 block: PubChem AID 1565; Phosphoethanolamine/phosphocholine phosphatase (Homo sapiens), Q8TCT1; recombinant PHOSPHO1, absorbance phosphatase assay; inhibition, % at 13.3 µM; 290,000 tested, 1.1% active; in the data active = inhibition above about 60%
HSF1 inhib: HSF1 inhibitors in luciferase reporter cells, primary screen, cell-based, NIH3T3, luminescence; NIH3T3-HGL HSE-luciferase, MG132-induced, luminescence 8 h; active compounds read low; activity change, negative = inhibition, % at 7.5 µM (by protocol); 300,000 tested, 0.77% active;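 active = more than half of replicate wells show activity change below -50%, luminescence cut by over half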;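 note: luciferase reports HSF-1 transcriptional activity via heat shock element; 0% = median of DMSO wells and -100% = zero luminescence signal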
AI-2 QS modul: Vibrio harveyi AI-2 quorum sensing modulators, primary screen, JMH597 strain, luminescence/OD600 ratio. Vibrio harveyi JMH597 AI-2 luminescence/OD600 ratio, 9 h; active compounds read low; strain lacks LuxN and CqsS sensors; 0 = neutral-control median. 300,000 tested, 0.4% active. AID 2094, 2009. activity change, % at 7.5 µM; in the data active = activity change below about -75%, passing the limit was not always enough;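 note: luminescence divided by OD600 gain over 9 h not by final OD600 alone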
* hit, by the source's call; ? = inconclusive; . = not tested or not shown.

SMILES	HSF-1 act	core dimer inh	ALR inh	PHOSPHO1 block	HSF1 inhib	AI-2 QS modul
Cc1ccc(C2(C)NC(=O)N(CC(=O)N(Cc3ccccc3)C(C)(C)C)C2=O)cc1 (stereo not drawn)	7.6	5.2	.	35.7	4.5	13.6
Cc1ccccc1N=Nc1ccc(O)c2ncccc12	89.4*	-4.5	-54.8	-4.6	66.2	41.4
COc1ccccc1N1CSC2=C(C#N)C(c3ccc(SC)cc3)CC(=O)N2C1 (stereo not drawn)	12.3	13.1	.	91.5*	1.6	37.8
O=C(NC1CCSc2ccccc21)c1cc([N+](=O)[O-])ccc1N1CCOCC1 (stereo not drawn)	0.7	4.7	.	.	-7.1	11.8
O=S(=O)(Nc1ccccc1N1CCOCC1)c1c(F)cc(F)cc1Br	.	.	1.9	.	.	.
O=C(NC1CCCCC1)C(c1ccc(F)cc1)N(C(=O)c1csnn1)C1CC1 (stereo not drawn)	18.5	0.8	-1.3	26.6	-4.3	.
CC(=O)c1ccc(NC(=O)CSc2nc(=O)n(CCN3CCOCC3)c3c2CCC3)cc1	0.7	-1.4	98.1*	.	-1.1	50.0
CN(C)c1ccc(C2CNC(c3ccc(Cl)c([N+](=O)[O-])c3)c3[nH]c4ccccc4c32)cc1 (stereo not drawn)	-12.9	13.1	-2.2	-34.5	0.5	-26.3
Cc1ccnc(NC(=O)c2ccc(S(=O)(=O)c3ccccc3)cc2)c1	-3.2	-3.7	-3.0	61.0*	-6.8	1.4
CC1=C(C)CC(C(=O)NNC(=O)c2csc(C)c2C)C(C(=O)O)C1 (stereo not drawn)	-2.1	-3.5	-15.6	12.1	4.0	19.1
Cn1cnnc1SCC(=O)c1ccc2c(c1)NC(=O)CO2	.	.	28.4	.	.	.
Cc1ccc(S(=O)(=O)NCCC(=O)Nc2ccc(C)cc2C(=O)c2ccccc2)cc1	43.6	7.1	-3.7	-11.2	11.6	-6.6
O=c1[nH]c2ccsc2c(=O)n1CCO	-0.5	-4.7	-6.1	27.3	1.3	.
O=C(CSc1nc2cc(Cl)ccc2s1)NC(=O)NCc1ccco1	38.3	57.0*	-6.5	35.5	25.2	-6.4
N#C/C(=C\c1c(Cl)cccc1Cl)c1nc2ccccc2[nH]1	10.6	-1.2	1.7	20.3	1.6	26.1
O=C(O)Cc1ccc(C(=O)CSc2ccccc2)s1	-9.9	5.5	98.2*	14.7	-12.6	22.0
Cc1ccc(NC(=O)C2CC(=O)N(CCc3ccccc3)C2)c(C)c1 (stereo not drawn)	14.2	-2.1	-2.4	-9.8	5.3	17.7
CCOCC(=O)Nc1nc2ccccc2s1	?	-2.1	86.5*	-10.4	18.9	12.1
Cc1cn2c(nc(=O)c3cccnc32)s1	-78.4	-4.8	2.1	9.3	-75.4*	14.0
CN1CCN(C(c2ccc(C(F)(F)F)cc2)c2cc(Cl)c3cccnc3c2O)CC1 (stereo not drawn)	-25.4	-7.7	10.2	-104.2	-11.3	-85.0*
C=CCOc1c(Br)cc(/C=C2/C(=O)ON=C2C)cc1OC	-2.9	5.9	70.7	38.1	-5.1	27.7
CCn1c(N)c(C(=O)NCc2ccc3c(c2)OCO3)sc1=S	-5.0	-14.7	99.1*	-36.8	0.4	13.5
COc1ccccc1-c1c(C(F)(F)F)oc2cc(OC(=O)c3cccc([N+](=O)[O-])c3C)ccc2c1=O	11.2	4.7	-4.6	21.6	-0.4	7.1
O=C(OCc1nnc(-c2ccccc2)o1)C1CC(=O)N(CCc2ccccc2)C1 (stereo not drawn)	.	.	-5.0	.	.	.
Cc1nn(-c2ccccc2)c(C)c1/C=N/NC(=O)c1ccccc1NS(=O)(=O)c1cccs1	-2.7	17.1	4.7	10.8	3.0	43.9
O=C(Nc1ccc(S(=O)(=O)Nc2ccccn2)cc1)c1cccc(Br)c1	6.1	-1.2	.	-26.1	2.5	-81.2*
